# Experimental data published in ChEMBL document CHEMBL3804761, “Synthesis of a stable and orally bioavailable englerin analogue” (Bioorg Med Chem Lett, 2016).
# Legend:
# Type in all cases: functional
# [1] = Growth inhibition of human SF268 cells assessed as cell growth at 10 uM incubated for 48 hrs by sulforhodamine B assay relative to control; conditions: SF-268, 48 h, read-out: Activity
# Method in brief: (§1)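 Run in the standard NCI 60-cell-line screen. Cells were exposed to drug for two days, and the read-out was sulforhodamine B staining. Compound was tested at a single final concentration of 10 µM in every line, and results are reported as growth percent.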
# CCRF-CEM = assay: Growth inhibition of human CCRF-CEM cells assessed as cell growth at 10 uM incubated for 48 hrs by sulforhodamine B assay relative to control; conditions: read-out: Activity
# Method in brief: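 Single-dose screen in the NCI 60-cell-line panel at one final concentration of 10 µM. Two-day drug exposure with a sulforhodamine B endpoint. Values are growth percent for each cell line.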
# [2] = Growth inhibition of human Hs 578T cells assessed as cell growth at 10 uM incubated for 48 hrs by sulforhodamine B assay relative to control; conditions: read-out: Activity
# [3] = Growth inhibition of human PC3 cells assessed as cell growth at 10 uM incubated for 48 hrs by sulforhodamine B assay relative to control; conditions: PC-3, 48 h, read-out: Activity; method in brief: as §1
# [4] = Growth inhibition of human HCT15 cells assessed as cell growth at 10 uM incubated for 48 hrs by sulforhodamine B assay relative to control; conditions: HCT-15, 48 h, read-out: Activity; method in brief: as §1
# 786-0 = assay: Growth inhibition of human 786-0 cells assessed as cell growth at 10 uM incubated for 48 hrs by sulforhodamine B assay relative to control; conditions: 786-0, 48 h, read-out: Activity; method in brief: as §1
# [5] = Growth inhibition of human HCT116 cells assessed as cell growth at 10 uM incubated for 48 hrs by sulforhodamine B assay relative to control; conditions: HCT-116, 48 h, read-out: Activity; method in brief: as §1
# MCF7 [6] = assay: Growth inhibition of human MCF7 cells assessed as cell growth at 10 uM incubated for 48 hrs by sulforhodamine B assay relative to control; conditions: MCF7, 48 h, read-out: Activity; method in brief: as §1
# [7] = Growth inhibition of human SF295 cells assessed as cell growth at 10 uM incubated for 48 hrs by sulforhodamine B assay relative to control; conditions: SF-295, 48 h, read-out: Activity; method in brief: as §1
# NCI-H23 = assay: Growth inhibition of human NCI-H23 cells assessed as cell growth at 10 uM incubated for 48 hrs by sulforhodamine B assay relative to control; conditions: NCI-H23, 48 h, read-out: Activity; method in brief: as §1
# KM12 = assay: Growth inhibition of human KM12 cells assessed as cell growth at 10 uM incubated for 48 hrs by sulforhodamine B assay relative to control; conditions: KM12, 48 h, read-out: Activity; method in brief: as §1
# [8] = Growth inhibition of human OVCAR5 cells assessed as cell growth at 10 uM incubated for 48 hrs by sulforhodamine B assay relative to control; conditions: OVCAR-5, 48 h, read-out: Activity; method in brief: as §1
# U-251 = assay: Growth inhibition of human U251 cells assessed as cell growth at 10 uM incubated for 48 hrs by sulforhodamine B assay relative to control; conditions: U-251, 48 h, read-out: Activity
# Method in brief: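 NCI 60-cell line standard protocol, one-dose screen: single final concentration 10 µM, 2-day drug exposure, sulforhodamine B (SRB) endpoint; read-out is growth percent relative to untreated control.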
# [9] = Growth inhibition of human SW620 cells assessed as cell growth at 10 uM incubated for 48 hrs by sulforhodamine B assay relative to control; conditions: SW-620, 48 h, read-out: Activity; method in brief: as §1
# [10] = Growth inhibition of human IGROV1 cells assessed as cell growth at 10 uM incubated for 48 hrs by sulforhodamine B assay relative to control; conditions: IGROV-1, 48 h, read-out: Activity; method in brief: as §1
# MCF7 [11] = assay: Growth inhibition of human MCF7 cells incubated for 48 hrs by sulforhodamine B assay; conditions: MCF7, 48 h
# Method in brief: (§2)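 NCI 60-cell-line panel, standard protocol. Cells exposed to compound for two days, growth read by sulforhodamine B staining. Tested at five 10-fold dilutions, top concentration 100 µM, to give dose-response curves.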
# [12] = Growth inhibition of human OVCAR5 cells incubated for 48 hrs by sulforhodamine B assay; conditions: OVCAR-5, 48 h; method in brief: as §2
# [13] = Growth inhibition of human SF268 cells incubated for 48 hrs by sulforhodamine B assay; conditions: SF-268, 48 h; method in brief: as §2
# T47D = assay: Growth inhibition of human T47D cells incubated for 48 hrs by sulforhodamine B assay
# Method in brief: (§3)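 Tested in the standard NCI 60-cell-line protocol with two-day drug exposure and a sulforhodamine B endpoint. Compounds were first screened at a single final concentration of 10 µM, reported as growth percent. They were then run as five 10-fold dilutions starting from a high concentration of 100 µM to give dose-response curves.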
# [14] = Growth inhibition of human UACC257 cells incubated for 48 hrs by sulforhodamine B assay; conditions: UACC-257, 48 h; method in brief: as §3
# Malme-3M = assay: Growth inhibition of human MALME-3M cells incubated for 48 hrs by sulforhodamine B assay; method in brief: as §2
# [15] = Growth inhibition of human OVCAR3 cells incubated for 48 hrs by sulforhodamine B assay; conditions: OVCAR-3, 48 h; method in brief: as §2
# MDA-MB-435 = assay: Growth inhibition of human MDA-MB-435 cells incubated for 48 hrs by sulforhodamine B assay; conditions: MDA-MB-435, 48 h; method in brief: as §2
# [16] = Growth inhibition of human SF539 cells incubated for 48 hrs by sulforhodamine B assay; conditions: SF-539, 48 h; method in brief: as §2
# [17] = Growth inhibition of human Hs 578T cells incubated for 48 hrs by sulforhodamine B assay
# SN12C = assay: Growth inhibition of human SN12C cells incubated for 48 hrs by sulforhodamine B assay; method in brief: as §3
# [18] = Growth inhibition of human SF295 cells incubated for 48 hrs by sulforhodamine B assay; conditions: SF-295, 48 h; method in brief: as §2
# [19] = Growth inhibition of human LOXIMVI cells incubated for 48 hrs by sulforhodamine B assay; conditions: LOX IMVI; method in brief: as §2
# [20] = Growth inhibition of human DU145 cells incubated for 48 hrs by sulforhodamine B assay; conditions: DU-145, 48 h; method in brief: as §2
# [21] = read-out: pLC50 (the source's name) (converted)
smiles,measurement,setting,value
CC(C)[C@@]12C[C@@H](NC(=O)CF)[C@@](C)(O1)[C@@H]1CC[C@@H](C)[C@H]1[C@@H]2OC(=O)/C=C/c1ccccc1,growth at 10 µM,[1],97.7%
same,growth at 10 µM,CCRF-CEM,88.6%
same,growth at 10 µM,[2],92.6%
same,growth at 10 µM,[3],84%
same,growth at 10 µM,[4],103%
same,growth at 10 µM,786-0,97.3%
same,growth at 10 µM,[5],87.4%
same,growth at 10 µM,MCF7 [6],106%
same,growth at 10 µM,[7],105%
same,growth at 10 µM,NCI-H23,102%
same,growth at 10 µM,KM12,104%
same,growth at 10 µM,[8],102%
same,growth at 10 µM,U-251,106%
same,growth at 10 µM,[9],101%
same,growth at 10 µM,[10],103%
CC(C)[C@@]12C[C@@H](NC(=O)CO)[C@@](C)(O1)[C@@H]1CC[C@@H](C)[C@H]1[C@@H]2OC(=O)c1ccc2ccccc2c1,growth at 10 µM,[1],79%
same,GI50,MCF7 [11],15.8 µM
same,CC50,MCF7 [11]; [21],72.4 µM
same,TGI,MCF7 [11]; read-out: pTGI (converted),33.9 µM
same,GI50,[12],15.5 µM
same,LC50,[12],55 µM
same,TGI,[12]; read-out: pTGI (converted),28.8 µM
same,GI50,[13],13.5 µM
same,"LC50 (lethal concentration, 50% net cell kill)",[13],57.5 µM
same,TGI,[13]; read-out: pTGI (converted),28.2 µM
same,GI50,T47D,14.8 µM
same,CC50,T47D; [21],56.2 µM
same,TGI,T47D; read-out: pTGI (converted),28.8 µM
same,growth at 10 µM,[2],-18.3%
same,GI50,[14],16.2 µM
same,CC50,[14]; [21],64.6 µM
same,TGI,[14]; read-out: pTGI (converted),32.4 µM
same,growth at 10 µM,[3],66.9%
same,growth at 10 µM,[4],90.8%
same,growth at 10 µM,786-0,85%
same,growth at 10 µM,[5],75.7%
same,growth at 10 µM,MCF7 [6],75.4%
same,growth at 10 µM,[7],82.5%
same,growth at 10 µM,NCI-H23,80.2%
same,GI50,Malme-3M,16.2 µM
same,LC50,Malme-3M,69.2 µM
same,TGI,Malme-3M; read-out: pTGI (converted),33.1 µM
same,growth at 10 µM,KM12,94.5%
same,growth at 10 µM,[8],84.5%
same,growth at 10 µM,U-251,79.3%
same,growth at 10 µM,[9],96.2%
same,GI50,[15],17 µM
same,LC50,[15],57.5 µM
same,TGI,[15]; read-out: pTGI (converted),30.9 µM
same,GI50,MDA-MB-435,17 µM
same,LC50,MDA-MB-435,63.1 µM
same,TGI,MDA-MB-435; read-out: pTGI (converted),32.4 µM
same,GI50,[16],15.5 µM
same,LC50,[16],55 µM
same,TGI,[16]; read-out: pTGI (converted),29.5 µM
same,GI50,[17]; read-out: GI50,2.23 µM
same,GI50,[17]; read-out: pGI50 (converted),2.24 µM
same,CC50,[17]; [21],> 100 µM
same,TGI,[17]; read-out: pTGI (converted),8.91 µM
same,GI50,SN12C,11 µM
same,CC50,SN12C; [21],55 µM
same,TGI,SN12C; read-out: pTGI (converted),24.5 µM
same,GI50,[18],16.2 µM
same,LC50 (concentration causing 50% net cell kill),[18],57.5 µM
same,TGI,[18]; read-out: pTGI (converted),30.2 µM
same,GI50,[19],16.2 µM
same,LC50,[19],57.5 µM
same,TGI,[19]; read-out: pTGI (converted),30.2 µM
same,GI50,[20],16.2 µM
same,CC50,[20]; [21],56.2 µM
same,TGI,[20]; read-out: pTGI (converted),30.2 µM
same,growth at 10 µM,[10],94.3%
